Source: ChEMBL document CHEMBL1137781, “Synthesis and preclinical evaluation of novel PET probes for P-glycoprotein function and expression” (J Med Chem, 2009)

Experiments:
Ileum [1] = assay: Biodistribution in 15 mg/kg unlabeled 6,7-dimethoxy-2-(3-(5-methoxy-3,4-dihydronaphthalen-1(2H)-ylidene)propyl)-1,2,3,4-tetrahydroisoquinoline pretreated Wistar rat ileum at 13+/-2 MBq, iv after 80 mins; assay type: ADME, organism-based; design: dose 15 mg/kg, route intravenous; conditions: in vivo
In short: (§1)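 Male Wistar rats given saline or unlabeled compound via tail vein: 15 mg/kg, dissolved at 10 mg/mL in saline with 35% ethanol. [11C] tracer (8-15 MBq) then given via penile vein. After microPET scanning the anesthetized rats were killed. Tissues were excised and weighed, and blood was spun for plasma and cell fraction. γ counting with decay correction. Results as SUV (tissue MBq/g × body weight/injected dose).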

[2] = Biodistribution in 15 mg/kg unlabeled 6,7-dimethoxy-2-(3-(5-methoxy-3,4-dihydronaphthalen-1(2H)-ylidene)propyl)-1,2,3,4-tetrahydroisoquinoline pretreated Wistar rat amygdala at 13+/-2 MBq, iv after 80 mins; assay type: ADME, organism-based; design: dose 15 mg/kg, route intravenous; conditions: in vivo; in short: as §1
Brain [3] = assay: Biodistribution in 15 mg/kg unlabeled 6,7-dimethoxy-2-(3-(5-methoxy-3,4-dihydronaphthalen-1(2H)-ylidene)propyl)-1,2,3,4-tetrahydroisoquinoline pretreated Wistar rat brain at 13+/-2 MBq, iv after 56 mins; assay type: ADME, organism-based; design: dose 15 mg/kg, route intravenous; conditions: in vivo
In short: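 Male Wistar rats given saline or unlabeled compound (15 mg/kg, 10 mg/mL in saline with 35% ethanol) via tail vein. [11C] tracer then given via penile vein. Dynamic microPET under anesthesia, with a 3D ROI drawn over the whole brain. SUV taken from the time-activity curve (frames 4×60 s, 3×120 s, 4×300 s, 3×600 s), assuming a density of 1 g/mL. Mean ± SEM.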

[4] = Biodistribution in Wistar rat cingulate cortex at 11+/-2 MBq, iv after 80 mins; assay type: ADME, organism-based; conditions: in vivo
Cerebellum [5] = assay: Biodistribution in 15 mg/kg unlabeled 6,7-dimethoxy-2-(3-(5-methoxy-3,4-dihydronaphthalen-1(2H)-ylidene)propyl)-1,2,3,4-tetrahydroisoquinoline pretreated Wistar rat cerebellum at 13+/-2 MBq, iv after 80 mins; assay type: ADME, organism-based; design: dose 15 mg/kg, route intravenous; conditions: in vivo; in short: as §1
Pons = assay: Biodistribution in Wistar rat pons at 11+/-2 MBq, iv after 80 mins; assay type: ADME, organism-based; conditions: in vivo
Spleen [6] = assay: Biodistribution in Wistar rat spleen at 11+/-2 MBq, iv after 80 mins; assay type: ADME, organism-based; conditions: in vivo
Duodenum = assay: Biodistribution in 15 mg/kg unlabeled 6,7-dimethoxy-2-(3-(5-methoxy-3,4-dihydronaphthalen-1(2H)-ylidene)propyl)-1,2,3,4-tetrahydroisoquinoline pretreated Wistar rat duodenum at 13+/-2 MBq, iv after 80 mins; assay type: ADME, organism-based; design: dose 15 mg/kg, route intravenous; conditions: in vivo; in short: as §1
Ileum [7] = assay: Biodistribution in Wistar rat ileum at 11+/-2 MBq, iv after 80 mins; assay type: ADME, organism-based; conditions: in vivo
In short: (§2)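 Male Wistar rats (12 h light/dark, chow ad libitum) were fitted with a femoral arterial cannula under isoflurane. They were pretreated via tail vein with saline, cyclosporin A (50 mg/kg), or nonradioactive tracer compound (15 mg/kg; 10 mg/mL in saline with 35% ethanol). The 11C tracer was then given via penile vein, followed by 76 min microPET. Animals were then terminated; excised tissues were weighed and gamma-counted with decay correction. Values are SUVs (tissue MBq/g × body weight g / injected MBq).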

Brain [8] = assay: Biodistribution in Wistar rat brain at 11+/-2 MBq, iv after 56 mins; assay type: ADME, organism-based; conditions: in vivo
Kidney = assay: Biodistribution in 15 mg/kg unlabeled 6,7-dimethoxy-2-(3-(5-methoxy-3,4-dihydronaphthalen-1(2H)-ylidene)propyl)-1,2,3,4-tetrahydroisoquinoline pretreated Wistar rat kidney at 13+/-2 MBq, iv after 80 mins; assay type: ADME, organism-based; design: dose 15 mg/kg, route intravenous; conditions: in vivo; in short: as §1
Spleen [9] = assay: Biodistribution in 15 mg/kg unlabeled 6,7-dimethoxy-2-(3-(5-methoxy-3,4-dihydronaphthalen-1(2H)-ylidene)propyl)-1,2,3,4-tetrahydroisoquinoline pretreated Wistar rat spleen at 13+/-2 MBq, iv after 80 mins; assay type: ADME, organism-based; design: dose 15 mg/kg, route intravenous; conditions: in vivo; in short: as §1
Cerebellum [10] = assay: Biodistribution in Wistar rat cerebellum at 11+/-2 MBq, iv after 80 mins; assay type: ADME, organism-based; conditions: in vivo
Plasma = assay: Biodistribution in Wistar rat plasma at 11+/-2 MBq, iv after 60 mins; assay type: ADME, organism-based; conditions: in vivo, 1 h
In short: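 Male Wistar rats under isoflurane with a femoral arterial cannula; saline pretreatment via tail vein. Carbon-11 tracer (8–15 MBq, diluted in saline) injected into the penile vein during microPET. 14 arterial samples were drawn from 15 s to 60 min, plasma was separated by centrifugation, and radioactivity was gamma-counted. Results are given as SUV (tissue MBq/g × body weight/injected dose).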

Bone = assay: Biodistribution in Wistar rat bone at 11+/-2 MBq, iv after 80 mins; assay type: ADME, organism-based, Bone element; conditions: in vivo
[11] = Biodistribution in Wistar rat fat at 11+/-2 MBq, iv after 80 mins; assay type: ADME, organism-based, Adipose tissue; conditions: in vivo; in short: as §2
[12] = Biodistribution in 15 mg/kg unlabeled 6,7-dimethoxy-2-(3-(5-methoxy-3,4-dihydronaphthalen-1(2H)-ylidene)propyl)-1,2,3,4-tetrahydroisoquinoline pretreated Wistar rat red blood cells at 13+/-2 MBq, iv after 80 mins; assay type: ADME, organism-based, Erythrocyte; design: dose 15 mg/kg, route intravenous; conditions: in vivo; in short: as §1
[13] = Biodistribution in Wistar rat entorhinal cortex at 11+/-2 MBq, iv after 80 mins; assay type: ADME, organism-based; conditions: in vivo; in short: as §2
Colon = assay: Biodistribution in 15 mg/kg unlabeled 6,7-dimethoxy-2-(3-(5-methoxy-3,4-dihydronaphthalen-1(2H)-ylidene)propyl)-1,2,3,4-tetrahydroisoquinoline pretreated Wistar rat colon at 13+/-2 MBq, iv after 80 mins; assay type: ADME, organism-based; design: dose 15 mg/kg, route intravenous; conditions: in vivo; in short: as §1
[14] = Biodistribution in Wistar rat red blood cells at 11+/-2 MBq, iv after 80 mins; assay type: ADME, organism-based, Erythrocyte; conditions: in vivo
[15] = Biodistribution in 15 mg/kg unlabeled 6,7-dimethoxy-2-(3-(5-methoxy-3,4-dihydronaphthalen-1(2H)-ylidene)propyl)-1,2,3,4-tetrahydroisoquinoline pretreated Wistar rat trachea at 13+/-2 MBq, iv after 80 mins; assay type: ADME, organism-based; design: dose 15 mg/kg, route intravenous; conditions: in vivo; in short: as §1
[16] = Biodistribution in Wistar rat trachea at 11+/-2 MBq, iv after 80 mins; assay type: ADME, organism-based; conditions: in vivo
Hippocampus = assay: Biodistribution in 15 mg/kg unlabeled 6,7-dimethoxy-2-(3-(5-methoxy-3,4-dihydronaphthalen-1(2H)-ylidene)propyl)-1,2,3,4-tetrahydroisoquinoline pretreated Wistar rat hippocampus at 13+/-2 MBq, iv after 80 mins; assay type: ADME, organism-based; design: dose 15 mg/kg, route intravenous; conditions: in vivo; in short: as §1
[17] = Biodistribution in Wistar rat medulla at 11+/-2 MBq, iv after 80 mins; assay type: ADME, organism-based, Medulla of organ; conditions: in vivo; in short: as §2

With `COc1cc2c(cc1OC)CN(CC/C=C1\CCCc3c(O[11CH3])cccc31)CC2` the SUV (Ileum [1]) was 0.91, the SUV [2] was 0.44 and the SUV (Brain [3]) was 0.68. For the same compound, the SUV [4] was 0.7, the SUV (Cerebellum [5]) was 0.4 and the SUV (Pons) was 0.6. For the same compound, the SUV (Spleen [6]) was 2.66, the SUV (Duodenum) was 1.01 and the SUV (Ileum [7]) was 1.94. It also gave an SUV (Brain [8]) of 0.88, an SUV (Kidney) of 1.3 and an SUV (Spleen [9]) of 1.72. The SUV (Cerebellum [10]) was 0.79, the SUV (Plasma) was 0.49 and the SUV (Bone) was 0.78. For the same compound, the SUV [11] was 0.35, the SUV [12] was 0.3 and the SUV [13] was 0.55. The SUV (Colon) was 0.74, the SUV [14] was 0.24 and the SUV [15] was 0.82. It also gave an SUV [16] of 1.25, an SUV (Hippocampus) of 0.44 and an SUV [17] of 0.46.
